# Assay results from ChEMBL document CHEMBL4052792, “3-Hydroxykynurenine, a Tryptophan Metabolite Generated during the Infection, Is Active Against Trypanosoma cruzi” (ACS Med Chem Lett, 2017).
# Legend:
# [1] = system: Enterococcus faecalis; assay: Antimicrobial activity against vancomycin-resistant Enterococcus faecalis NCTC12201 after 8 hrs; type: functional; settings: NCTC12201, 8 h
# [2] = system: PBMC; assay: Cytotoxicity against human PBMC assessed as reduction in cell viability at 1200 to 2000 uM after 48 hrs by trypan blue exclusion assay; type: cell-based
# In short: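 Human PBMC and Jurkat cells were treated for 48 h with a range of 3-HK concentrations or left untreated. Viable cells were counted under light microscopy by trypan blue exclusion. Data are means ± SD of four independent experiments.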
# [3] = Induction of apoptosis in BALB/C mouse BMDM assessed as cells with hypodiploid DNA content at 2 uM after 24 hrs by FITC/propidium iodide staining based flow cytometric analysis (reference value: 29.9%); type: functional
# [4] = system: Trypanosoma cruzi; assay: (§1) Trypanocidal activity against Trypanosoma cruzi Tulahuen amastigotes infected in BALB/C mouse bone marrow derived macrophages assessed as parasite infected macrophages at 200 uM treated for 24 hrs followed by compound washout measured after 48 hrs by immunofluorescence assay (reference value: 26.84 +/- 7.81%); type: functional
# [5] = system: Trypanosoma cruzi; assay: as §1, with “400” for “200”; type: functional
# [6] = system: Trypanosoma cruzi; assay: Trypanocidal activity against Trypanosoma cruzi Tulahuen amastigotes infected in BALB/C mouse bone marrow derived macrophages assessed as reduction in parasite infected macrophages at 0.2 uM after 72 hrs by immunofluorescence assay relative to control; type: functional
# [7] = Induction of apoptosis in BALB/C mouse BMDM assessed as cells with hypodiploid DNA content at 0.2 uM after 24 hrs by FITC/propidium iodide staining based flow cytometric analysis (reference value: 29.9%); type: functional
# [8] = system: Trypanosoma cruzi; assay: Induction of mitochondrial membrane depolarization in Trypanosoma cruzi Tulahuen trypomastigotes at 8000 uM after 24 hrs by Rh123/propidium iodide staining-based flow cytometric analysis (reference value: 3.25 +/- 1.66%); type: functional
# In short: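 Trypomastigotes were treated with 3-HK for 24 h at 37 °C, then incubated with PI plus Rh123. Rh123 fluorescence was read by flow cytometry in PI-negative (live) parasites. The depolarized fraction was taken as the low-fluorescence M2 population. Index of variation = (treated median − control median)/control median. Three experiments were run.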
# [9] = system: Trypanosoma cruzi; assay: Trypanocidal activity against Trypanosoma cruzi Tulahuen trypomastigotes infected in mouse whole blood assessed as viable trypomastigote cells at 20 uM after 96 hrs by trypan blue assay relative to control; type: functional
# In short: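 Trypomastigotes were exposed to 20 μM in 100% whole blood at 37 °C. Viable parasites were counted after 24, 48, 72 and 96 h. Results are means ± SD of three independent experiments.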
smiles,measurement,setting,value
Nc1c(O)cccc1C(=O)C[C@H](N)C(=O)O,IC50,[1],30 to 137 µM
same,Activity,[2],Toxic
same,Activity,[3],28.2%
same,Activity,[4],7.76%
same,Activity,[5],14.66%
same,inhibition at 0.2 µM,[6],59%
same,Activity,[7],27.5%
same,Activity,[8],40.7%
same,Activity,[9],50%
